What all share (format): cell-based
The target of assay [1] is Tyrosine-protein kinase SYK (Rattus norvegicus) (UniProt Q64725). In words: Inhibition of spleen tyrosine kinase in rat RBL-2H3 cells assessed as inhibition of IgE-induced degranulation at 10 to 100 uM after 1 hr by beta-hexosaminidase release assay. The procedure, abridged: (§1)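 RBL-2H3 cells (2 × 10^4/well) cultured 1 h, then sensitized with anti-DNP IgE 0.45 µg/ml for 24 h. Cells were washed in Siraganian buffer A (PIPES, pH 7.2) and equilibrated in buffer B at 37 °C for 10 min. Compound was added at 37 °C for 30 min, then DNP-BSA 10 µg/ml for 10 min. Supernatant β-hexosaminidase was read with p-nitrophenyl-N-acetyl-β-D-glucosaminide at A405, corrected for direct enzyme inhibition.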
Sequence of Tyrosine-protein kinase SYK (Rattus norvegicus) (Q64725 whole entry, looked up): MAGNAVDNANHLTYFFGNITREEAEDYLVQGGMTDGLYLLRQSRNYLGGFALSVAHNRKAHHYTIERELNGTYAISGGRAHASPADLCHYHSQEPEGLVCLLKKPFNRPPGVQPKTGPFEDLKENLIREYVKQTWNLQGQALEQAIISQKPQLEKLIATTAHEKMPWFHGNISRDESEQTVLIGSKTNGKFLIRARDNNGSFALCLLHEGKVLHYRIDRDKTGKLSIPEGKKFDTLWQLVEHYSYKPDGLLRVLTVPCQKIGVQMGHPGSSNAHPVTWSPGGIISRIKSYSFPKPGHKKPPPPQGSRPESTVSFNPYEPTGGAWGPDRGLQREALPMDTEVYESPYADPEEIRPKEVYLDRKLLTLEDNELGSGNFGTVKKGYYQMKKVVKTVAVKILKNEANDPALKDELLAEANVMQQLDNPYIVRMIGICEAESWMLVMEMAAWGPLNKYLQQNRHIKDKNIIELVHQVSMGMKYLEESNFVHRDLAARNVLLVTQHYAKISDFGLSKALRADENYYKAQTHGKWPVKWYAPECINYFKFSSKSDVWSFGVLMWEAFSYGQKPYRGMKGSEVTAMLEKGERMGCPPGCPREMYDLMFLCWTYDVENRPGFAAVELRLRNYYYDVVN

Assay [2] shares this target. Description: Inhibition of spleen tyrosine kinase in rat RBL-2H3 cells assessed as inhibition of IgE-induced increase of ROS level at 50 uM after 30 mins by FLIPR assay. The procedure, abridged:
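Sensitized RBL-2H3 cells (5 × 10^4/well) took up 10 µM CM-H2DCFDA for 30 min at 37 °C and were washed twice. Cells were exposed to 50 µM compound for 30 min, then challenged with DNP-BSA 10 µg/ml. DCF fluorescence (ex 490/em 530 nm) was read on a fluorometric imaging plate reader. DPI 200 nM served as control. Means ± SEM, n = 10.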

Assay [3] has the same target. In words: Inhibition of spleen tyrosine kinase in rat RBL-2H3 cells assessed as inhibition of IgE-induced upregulation of cPLA2 level at 50 uM after 30 mins by Western blotting. The procedure, abridged:
(§2)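 IgE-sensitized RBL-2H3 cells were pretreated 30 min with 50 µM compound and stimulated with DNP-BSA. Lysates were run on SDS-PAGE and transferred to PVDF. Membranes were blocked 1 h in 5% nonfat milk, probed with primary antibody overnight at 4 °C, then HRP secondary antibody 1 h at room temperature. ECL chemiluminescence detection; three independent experiments.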
For orientation: A western blot detects proteins with antibodies after separation by electrophoresis.

Assay [4] has the same target. Description: Inhibition of spleen tyrosine kinase in rat RBL-2H3 cells assessed as inhibition of IgE-induced upregulation of JNK level at 50 uM after 30 mins by Western blotting. The procedure, abridged: as §2
Assay [5] has the same target. Description: Inhibition of spleen tyrosine kinase in rat RBL-2H3 cells assessed as inhibition of IgE-induced upregulation of phospholipase Cgamma1 level at 50 uM after 30 mins by Western blotting. The procedure, abridged:
as §2

Assay [6] shares this target. In words: Inhibition of spleen tyrosine kinase in rat RBL-2H3 cells assessed as inhibition of IgE-induced degranulation after 1 hr by beta-hexosaminidase release assay. The procedure, abridged:
as §1

Assay [7] shares this target. Description: Inhibition of spleen tyrosine kinase in rat RBL-2H3 cells assessed as inhibition of IgE-induced upregulation of phospholipase 2 level at 50 uM after 30 mins by Western blotting. In outline: as §2
For assay [8] the target is unchanged. Description: Inhibition of spleen tyrosine kinase in rat RBL-2H3 cells assessed as inhibition of IgE-induced upregulation of PI3K/Akt level at 50 uM after 30 mins by Western blotting. In outline:
as §2

Assay [9] shares this target. Description: Inhibition of spleen tyrosine kinase in rat RBL-2H3 cells assessed as inhibition of IgE-induced upregulation of Lyn level at 50 uM after 30 mins by Western blotting. In outline:
as §2

Assay [10] has the same target. In words: Inhibition of spleen tyrosine kinase in rat RBL-2H3 cells assessed as inhibition of IgE-induced upregulation of p38 level at 50 uM after 30 mins by Western blotting. The procedure, abridged:
as §2

The target is the same in assay [11]. In words: Inhibition of spleen tyrosine kinase in rat RBL-2H3 cells assessed as inhibition of IgE-induced upregulation of ERK1/2 level at 50 uM after 30 mins by Western blotting. The procedure, abridged:
as §2

For assay [12] the target is unchanged. In words: Inhibition of spleen tyrosine kinase in rat RBL-2H3 cells assessed as inhibition of IgE-induced increase of intracellular calcium level at 50 uM after 30 mins by FLIPR assay. In outline: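 IgE-sensitized RBL-2H3 cells (5 × 10^4/well; anti-DNP IgE 0.45 µg/ml, 24 h) were loaded with Fluo-3AM for 1 h. Cells were washed and held 30 min in loading buffer containing 50 µM compound, then stimulated with DNP-BSA 10 µg/ml. Fluorescence (ex 490/em 530 nm) was recorded on a fluorometric imaging plate reader. Means ± SEM, n = 12.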
Background: A change in cytosolic calcium serves as a functional read-out for many receptors and channels.

Activity calls are given as the source filed them. No cut-off for these calls is given here.

Turning to `O=C(/C=C/c1ccccc1)O[C@@H]1O[C@H](CO)[C@@H](O)[C@H](O)[C@H]1O`, the inhibition result in assay [1] is “Active”.
On to `COC(=O)/C=C/c1ccc(O[C@@H]2O[C@H](CO)[C@@H](O)[C@H](O)[C@H]2O)cc1`, for which the inhibition result in [2], in [3], in assay [4], in [5], in assay [7] and in assay [8] was “Active” in each case. The inhibition entry in assay [10], in [11] and in assay [12] was “Active” in each case. For the same molecule, the inhibition entry in assay [6] was “Dose-dependent effect”. Also, the inhibition result in [9] was “inactive”.
With `O=C(O)/C=C/c1ccc(O)cc1`, the inhibition entry in assay [1] is “inactive”.
With `O=C(O)/C=C/c1ccccc1`, the inhibition entry in assay [2], in [5], in [7] and in assay [12] was “Active” in each case. In addition, the inhibition entry in assay [6] was “Dose-dependent effect”. Moreover, the inhibition result in [9] was “inactive”.
